Source: ChEMBL document CHEMBL4118025, “ent-Abietane and Tigliane Diterpenoids from the Roots of Euphorbia fischeriana and Their Inhibitory Effects against Mycobacterium smegmatis” (2017)
Converted amounts (≈) assume the structure as drawn.

Tested on: Mycolicibacterium smegmatis
Experiment: Antimycobacterial activity against Mycobacterium smegmatis after 24 hrs by microplate alamar blue assay
Format: functional
How it was run: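 Alamar blue viability read-out in 96-well microplates, following an earlier described method; test materials dissolved in DMSO at an initial 0.4 mg/mL; kanamycin positive control at 0.1 mg/mL; M. smegmatis strain preincubated 48 h before incubation with test materials.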

| SMILES | MIC |
| --- | --- |
| CC(=O)O[C@@]12[C@H](O)[C@@H](C)[C@@]3(O)[C@@H](C=C(CO)C[C@]4(O)C(=O)C(C)=C[C@@H]34)[C@@H]1C2(C)C | > 400 mg/L |
| CC1=C2C(=C[C@H]3[C@]4(C)CCCC(C)(C)[C@H]4CC[C@]34O[C@H]24)OC1=O | > 400 mg/L |
| CC1(C)CCC[C@]2(C)[C@@H]1CC[C@@]13O[C@@H]1C1=C(CO)C(=O)OC1=C[C@@H]23 | 100 mg/L (≈ 303 µM) |
| CC1(C)CCC[C@]2(C)[C@@H]1CC[C@@]13O[C@@H]1C1=C(CO)C(=O)O[C@]14O[C@@H]4[C@@H]23 | 1.5 mg/L (≈ 4.33 µM) |
| CC1=C2[C@@H](O)[C@@]3(O)CC[C@@H]4C(C)(C)CCC[C@@]4(C)[C@@H]3[C@@H](O)[C@H]2OC1=O | > 400 mg/L |
| CC(=O)O[C@@]12C[C@@H](C)[C@@]3(O)[C@@H](C=C(CO[C@@H]4O[C@H](CO)[C@@H](O)[C@H](OC(=O)c5cc(O)c(O)c(O)c5)[C@H]4O)C[C@]4(O)C(=O)C(C)=C[C@@H]34)[C@@H]1C2(C)C | > 400 mg/L |
| CC(=O)O[C@@]12C[C@](C)(O)[C@H]3[C@@H](C=C(CO)C[C@]4(O)C(=O)C(C)=C[C@@H]34)[C@@H]1C2(C)C | > 400 mg/L |
| CC1=C2[C@@H](OC1=O)C(=O)[C@H]1[C@]3(C)CCCC(C)(C)[C@H]3CC[C@@]1(O)[C@H]2O | 300 mg/L (≈ 861 µM) |
| CC1(C)C(=O)CC[C@]2(C)[C@@H]1C[C@H](O)C1=CC3=C(CO)C(=O)O[C@@H]3[C@@H](O)[C@H]12 | > 400 mg/L |
| CC(=O)O[C@@]12C[C@@H](C)[C@@]3(O)[C@@H](C=C(CO[C@@H]4O[C@H](CO)[C@@H](OC(=O)c5cc(O)c(O)c(O)c5)[C@H](O)[C@H]4O)C[C@]4(O)C(=O)C(C)=C[C@@H]34)[C@@H]1C2(C)C | > 400 mg/L |
| CC1=C2C=C3[C@@H](O)C[C@@H]4C(C)(C)CCC[C@@]4(C)[C@@H]3[C@@H](O)[C@@]2(O)OC1=O | 400 mg/L (≈ 1150 µM) |
| CC1(C)CCC[C@]2(C)[C@@H]1CCC1=CC3=C(CO)C(=O)O[C@]3(O)[C@H](O)[C@H]12 | 200 mg/L (≈ 574 µM) |
| CC(=O)O[C@@]12C[C@@H](C)[C@@]3(O)[C@@H](C=C(C=O)C[C@]4(O)C(=O)C(C)=C[C@@H]34)[C@@H]1C2(C)C | > 400 mg/L |
| CC1=C[C@H]2[C@@]3(O)[C@H](C)CC(=O)[C@@H](C(C)C)[C@@H]3C=C(CO)C[C@]2(O)C1=O | > 400 mg/L |
| CC1(C)CCC[C@]2(C)[C@@H]1CC[C@]1(O)[C@H](O)C3=C(CO)C(=O)OC3=C[C@@H]21 | > 400 mg/L |
| CC1(C)CCC[C@]2(C)[C@@H]1C[C@H](O)C1=CC3=C(CO)C(=O)O[C@]3(O)[C@H](O)[C@H]12 | > 400 mg/L |
| CC(=O)O[C@@]12C[C@@H](C)[C@@]3(O)[C@@H](C=C(C(=O)O)C[C@]4(O)C(=O)C(C)=C[C@@H]34)[C@@H]1C2(C)C | > 400 mg/L |
| CC1(C)C(=O)CC[C@]2(C)[C@@H]1CCC1=CC3=C(CO)C(=O)O[C@@H]3[C@@H](O)[C@H]12 | > 400 mg/L |
| CC(=O)O[C@@]12C[C@@H](C)[C@@]3(O)[C@@H](C=C(CO[C@@H]4O[C@H](CO)[C@@H](O)[C@H](O)[C@H]4O)C[C@]4(O)C(=O)C(C)=C[C@@H]34)[C@@H]1C2(C)C [FISCHEROSIDES A] | > 400 mg/L |
| NC[C@H]1O[C@H](O[C@H]2[C@H](O)[C@@H](O[C@H]3O[C@H](CO)[C@@H](O)[C@H](N)[C@H]3O)[C@H](N)C[C@@H]2N)[C@H](O)[C@@H](O)[C@@H]1O [KANAMYCIN] | 10 mg/L (≈ 20.6 µM) |
| CC(=O)O[C@@]12C[C@@H](C)[C@@]3(O)[C@@H](C=C(CO)C[C@]4(O)C(=O)C(C)=C[C@@H]34)[C@@H]1C2(C)C [PROSTRATIN] | > 400 mg/L |
